The source made the active and inactive calls. The calls are words filed in the database; no cut-off is given here.
Columns and labels:
Plasmodium falciparum [1] = experiment: Antiplasmodial activity against Plasmodium falciparum infected in human erythrocytes assessed as inhibition of parasite growth; format: functional; conditions: read-out: ED50 (the source's name)
Plasmodium falciparum [2] = experiment: Antiplasmodial activity against Plasmodium falciparum 3D7 trophozoites infected in human erythrocytes assessed as [3H]hypoxanthine incorporation into nucleic acid after 30 hrs by beta-scintillation counting; format: functional, organism-based
[3] = molecular target: Plasmepsin II (Plasmodium falciparum) (UniProt P46925); experiment: Inhibition of Plasmodium falciparum plasmepsin-2 expressed in Escherichia coli BL21 (DE3) at 1 uM after 1 to 2 hrs
Sequence of Plasmepsin II (Plasmodium falciparum) (P46925 125-453 limits assumed): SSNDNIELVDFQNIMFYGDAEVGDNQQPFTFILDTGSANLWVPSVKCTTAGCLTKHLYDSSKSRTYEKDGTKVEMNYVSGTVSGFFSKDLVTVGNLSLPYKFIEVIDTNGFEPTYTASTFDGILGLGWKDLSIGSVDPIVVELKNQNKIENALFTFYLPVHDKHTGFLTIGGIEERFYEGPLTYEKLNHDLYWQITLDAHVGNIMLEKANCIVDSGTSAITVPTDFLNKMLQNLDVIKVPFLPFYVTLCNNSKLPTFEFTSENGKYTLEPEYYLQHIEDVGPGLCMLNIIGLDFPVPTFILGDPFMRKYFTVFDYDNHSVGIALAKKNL

[4] = molecular target: Plasmepsin II (Plasmodium falciparum) (UniProt P46925); experiment: Irreversible inhibition of Plasmodium falciparum plasmepsin-2 expressed in Escherichia coli BL21 (DE3) at 1 uM measured after overnight dialysis by spun column chromatography
[5] = molecular target: Plasmepsin II (Plasmodium falciparum) (UniProt P46925); experiment: Inhibition of Plasmodium falciparum plasmepsin-2 expressed in Escherichia coli BL21 (DE3) at 1 uM after 30 min by FRET assay
[6] = molecular target: Plasmepsin II (Plasmodium falciparum) (UniProt P46925); experiment: Inhibition of Plasmodium falciparum plasmepsin-2 expressed in Escherichia coli BL21 (DE3) at compound to substrate ratio of 1:1 to 1: 5 after 2 hrs by FRET assay
CHO [7] = experiment: Cytotoxicity against CHO cells at 10 uM after 24 hrs by MTS assay; format: cell-based, Cricetulus griseus; conditions: chinese hamster
Plasmepsin II [8] = molecular target: T1, Plasmepsin II (Plasmodium falciparum, UniProt P46925); experiment: Competitive inhibition of Plasmodium falciparum plasmepsin-2 expressed in Escherichia coli BL21 (DE3) after 30 min by FRET assay
T1 sequence (P46925 whole entry): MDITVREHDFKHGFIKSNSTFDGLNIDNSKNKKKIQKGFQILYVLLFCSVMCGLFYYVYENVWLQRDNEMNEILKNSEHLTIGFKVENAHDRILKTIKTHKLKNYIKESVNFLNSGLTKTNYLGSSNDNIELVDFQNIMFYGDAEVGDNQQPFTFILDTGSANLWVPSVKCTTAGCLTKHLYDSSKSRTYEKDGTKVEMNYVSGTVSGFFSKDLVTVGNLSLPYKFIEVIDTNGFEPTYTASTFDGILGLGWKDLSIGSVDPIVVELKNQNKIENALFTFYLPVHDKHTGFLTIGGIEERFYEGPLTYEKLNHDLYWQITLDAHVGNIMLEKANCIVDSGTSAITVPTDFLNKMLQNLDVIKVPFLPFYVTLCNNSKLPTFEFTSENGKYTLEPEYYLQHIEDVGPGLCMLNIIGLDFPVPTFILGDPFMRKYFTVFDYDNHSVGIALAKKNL
Outline: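 Recombinant mature Plm II from inclusion bodies, refolded and activated in 0.1 M sodium citrate pH 4.7, stored in 20 mM Tris-HCl pH 8.5 with 0.25 M NaCl. FRET assay in NaOAc buffer pH 5.0 using 2.5 nM enzyme and 1 μM DABCYL-Glu-Arg-Nle-Phe-Leu-Ser-Phe-Pro-EDANS substrate. Inhibitor, enzyme and substrate incubated 30 min at 37 C; EDANS fluorescence read at excitation 336 nm.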

Cathepsin D = Cathepsin D (Homo sapiens, UniProt P07339); experiment: Inhibition of human cathepsin D after 30 mins by FRET assay
Sequence of Cathepsin D (P07339 65-162 limits assumed): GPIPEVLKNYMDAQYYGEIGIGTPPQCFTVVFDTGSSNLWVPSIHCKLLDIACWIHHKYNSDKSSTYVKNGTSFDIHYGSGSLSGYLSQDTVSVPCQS
Sequence of Cathepsin D (P07339 169-412 limits assumed): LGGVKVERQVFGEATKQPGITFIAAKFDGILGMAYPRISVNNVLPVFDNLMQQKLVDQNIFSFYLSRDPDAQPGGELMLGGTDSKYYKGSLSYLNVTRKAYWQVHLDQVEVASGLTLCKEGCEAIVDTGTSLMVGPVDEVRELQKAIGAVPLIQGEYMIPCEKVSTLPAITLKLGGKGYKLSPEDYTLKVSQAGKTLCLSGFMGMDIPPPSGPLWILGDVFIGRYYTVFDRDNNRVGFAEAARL

Plasmepsin II [9] = molecular target: T1, Plasmepsin II; experiment: Inhibition of Plasmodium falciparum plasmepsin-2 expressed in Escherichia coli BL21 (DE3) after 40 min by Kitz-Wilson plot analysis
Plasmepsin II [10] = molecular target: T1, Plasmepsin II; experiment: Inhibition of Plasmodium falciparum plasmepsin-2
[11] = molecular target: Plasmepsin II (Plasmodium falciparum) (UniProt P46925); experiment: Inhibition of Plasmodium falciparum plasmepsin-2 expressed in Escherichia coli BL21 (DE3) assessed as residual activity at 1 uM measured after overnight dialysis by spun column chromatography
[12] = Selectivity ratio of IC50 for human cathepsin D to IC50 for Plasmodium falciparum plasmepsin-2 expressed in Escherichia coli BL21 (DE3)
Plasmodium falciparum [13] = experiment: Antiplasmodial activity against Plasmodium falciparum assessed as inhibition of parasite growth at 20 uM; format: functional
[14] = Selectivity ratio of Ki for human cathepsin D to Ki for Plasmodium falciparum recombinant plasmepsin-2
[15] = Selectivity ratio of Ki for human cathepsin D to Ki for Plasmodium falciparum plasmepsin-2
CHO [16] = experiment: Cytotoxicity against CHO cells at 100 ug/mL after 24 hrs by MTS assay; format: cell-based, Cricetulus griseus; conditions: chinese hamster
CHO [17] = experiment: Cytotoxicity against CHO cells at 250 ug/mL after 24 hrs by MTS assay; format: cell-based, Cricetulus griseus; conditions: chinese hamster

Row | Compound | IC50 (Plasmodium falciparum [2]) | inhibition [3] | inhibition [4] | inhibition [5] | IC50 (Plasmepsin II [8]) | IC50 (Cathepsin D) | Activity [11] | Ratio IC50 [12] | Activity (CHO [7]) | further results
1 | CC(C)C[C@H](NC(=O)[C@H](C)NC(=O)C[C@H](O)[C@H](COCc1ccc(Br)cc1)NC(=O)[C@@H](NC(=O)c1ccccn1)C(C)C)C(N)=O | 5000 nM | – | – | – | – | – | – | – | – | Ki (Plasmepsin II [10]): 0.5 nM
2 | C#CCNC(=O)[C@H](Cc1ccccc1)NC(=O)C[C@H](O)[C@H](Cc1ccccc1)NC(=O)[C@@H](NC(=O)c1ccccn1)C(C)C | 9200 nM | 76.9% | inactive | Active | 22 nM | 50 nM | 36.1% | 10.6 | Non-toxic | –
3 | Cc1cccc(C)c1OCC(=O)N[C@@H](Cc1ccccc1)[C@@H](O)C[C@H](CC(C)C)NC(=O)[C@H](C(C)C)N1CCCNC1=O | 5000 nM | – | – | – | – | – | – | – | – | Ratio Ki [15]: 10; Ki (Plasmepsin II [10]): 357 nM
4 | CC(C)C[C@H](NC(=O)[C@H](CCl)NC(=O)C[C@H](O)[C@H](Cc1ccccc1)NC(=O)[C@@H](NC(=O)c1ccccn1)C(C)C)C(N)=O | – | 76.9% | Active | Active | 28 nM | 50 nM | – | 3.3 | Non-toxic | inhibition [6]: Active; Activity (CHO [16]): Non-toxic; Activity (CHO [17]): Non-toxic; Ki (Plasmepsin II [9]): 35.7 nM
5 | CC(C)CC(=O)N[C@H](C(=O)N[C@H](C(=O)N[C@@H](CC(C)C)[C@@H](O)CC(=O)N[C@@H](C)C(=O)N[C@@H](CC(C)C)[C@@H](O)CC(=O)O)C(C)C)C(C)C | – | 97.8% | – | 82.8% | – | – | 85.2% | – | – | –

The next lines start with results.

Row | IC50 (Plasmodium falciparum [2]) | inhibition [3] | inhibition [4] | inhibition [5] | IC50 (Plasmepsin II [8]) | IC50 (Cathepsin D) | Activity [11] | Ratio IC50 [12] | Compound | Activity (CHO [7]) | further results
6 | 5000 nM | – | – | – | – | – | – | – | Cc1ccc(-c2ccc(C[C@H](NC[C@H](O)[C@H](Cc3ccccc3)NC(=O)[C@@H](NC(=O)c3ccccn3)C(C)C)C(N)=O)cc2)cc1 | – | EC50 (Plasmodium falciparum [1]): 1600 nM
7 | 7700 nM | 76.9% | Active | Active | 333 nM | 50 nM | – | – | C#CC[C@H](NC(=O)C[C@H](O)[C@H](Cc1ccccc1)NC(=O)[C@@H](NC(=O)c1ccccn1)C(C)C)C(=O)N[C@@H](CC(C)C)C(N)=O | Non-toxic | inhibition [6]: Active; Ki (Plasmepsin II [9]): 333 nM
8 | 5000 nM | – | – | – | – | – | – | – | CC(C)C[C@H](NC(=O)[C@H](C)NC(=O)C[C@H](O)[C@H](Cc1ccccc1)NC(=O)[C@@H](NC(=O)c1ccccn1)C(C)C)C(N)=O | – | inhibition at 20 µM (Plasmodium falciparum [13]): 54%; Ratio Ki [14]: 38
9 | – | 76.9% | inactive | 88.2% | 141 nM | 50 nM | 88% | 1.4 | CC(C)C[C@H](NC(=O)[C@H](CC#N)NC(=O)C[C@H](O)[C@H](Cc1ccccc1)NC(=O)[C@@H](NC(=O)c1ccccn1)C(C)C)C(N)=O | Non-toxic | –

Source: ChEMBL document CHEMBL1157812, “Mechanism-based inhibitors of the aspartyl protease plasmepsin II as potential antimalarial agents” (J Med Chem, 2010)
